# An excerpt weighted towards active compounds, which were near 3% of everything screened.
# JMJD2C inh: human JMJD2C demethylase inhibition. Q9H3R0. GST-JMJD2C(1-420) H3K9me3 demethylation, DELFIA europium. inhibition, % at 2.35 µM. 330,000 tested, 0.069% active. AID 2099;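 active = more than half of a compound's replicate wells show inhibition beyond 50%, single wells judged on their own value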;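 note: signal counts dimethyl H3K9 product captured on neutravidin plate; 0% = median of DMSO wells and 100% = 0.3 times that DMSO median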
# Target sequence (Q9H3R0 1-420 limits assumed): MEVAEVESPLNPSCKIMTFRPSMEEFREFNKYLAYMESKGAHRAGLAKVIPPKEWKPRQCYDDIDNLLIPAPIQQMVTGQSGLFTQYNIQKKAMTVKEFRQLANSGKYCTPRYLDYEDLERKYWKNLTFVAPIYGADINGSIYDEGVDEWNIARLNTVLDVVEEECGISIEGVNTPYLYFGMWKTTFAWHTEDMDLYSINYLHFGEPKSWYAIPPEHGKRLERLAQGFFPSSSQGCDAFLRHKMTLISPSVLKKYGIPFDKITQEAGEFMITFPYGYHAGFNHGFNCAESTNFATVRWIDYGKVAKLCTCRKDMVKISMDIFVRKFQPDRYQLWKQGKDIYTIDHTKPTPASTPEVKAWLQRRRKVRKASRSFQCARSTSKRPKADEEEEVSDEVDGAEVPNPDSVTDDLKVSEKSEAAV
# aDG glyco up: alpha-DG glycosylation activation; Pro5-aDG cells, alpha-DG glycosylation AlphaScreen (IIH6); 0% Pro5, 100% B10-LARGE cell signal; activation, % at 10 µM; 360,000 tested, 0.22% active;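 active = activation of at least 8% versus controls, or a plate z-score of at least 8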;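 note: Pro5 are CHO cells carrying HIG-tagged alpha-DG that lacks glycosylation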
# Hep lipid drop: modulators of hepatic lipid droplet formation; AML12 mouse hepatocytes, oleate lipid droplets, BODIPY imaging; inhibition, % at 6.5 µM; 240,000 tested, 0.4% active;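 active = lipid droplet intensity inhibited by at least 50%, with more than 500 cells counted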
#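 System: AML12 hepatocytes (mouse). Probe or stimulus: oleic acid at 100 µM to induce lipid droplet formation. Times: overnight treatment with compound plus oleate. Detection: Image-based BODIPY and DAPI two-channel analysis. Evaluation: percent inhibition of filter-corrected integrated lipid droplet intensity per well.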
# NR3A LBD binder: modulators (binders) of human NR3A ligand-binding domain; NR3A LBD differential scanning fluorimetry, Tm shift; 0% = protein alone, 100% = glycine-bound protein; 340,000 tested, 2.5% active; Tm shift relative to glycine control, % at 25 µM;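 active = melting temperature shift of at least 10% of the positive control shift, at one fixed dose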
# NPR1 activator: GC-A (human) enzyme activation; HEK293 GC-A cells, cGMP TR-FRET, EC30 ANP; 0% at EC30 ANP, 100% saturating ANP; activation, % at 10 µM; 370,000 tested, 0.14% active; in the data active = activation above about 40%
# GC-B act: GC-B (human) receptor activation; HEK293-GC-B cells, CNP EC30, cGMP TR-FRET; 0% at EC30 CNP, 100% saturating CNP; activation, % at 10 µM; 370,000 tested, 0.11% active; AID 1920062;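 active = activation at 10 µM reaching about 35% in either raw or pattern-adjusted values, limit read from the data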
# * = called active by the depositor; i = inactive; · = not tested or not shown.
SMILES,JMJD2C inh,aDG glyco up,Hep lipid drop,NR3A LBD binder,NPR1 activator,GC-B act
Nc1ccc2nc(-c3ccc(-c4nc5ccc(N)cc5[nH]4)cc3)[nH]c2c1,-2,·,2,18*,29,-8
Cc1cc(-c2cccs2)c(C#N)c(=S)[nH]1,-4,0,-9,1,40*,6
CCOC(=O)CNC(=O)CSc1nnc(-c2ccc(C(C)(C)C)cc2)n1-c1ccc(Cl)cc1,·,·,·,·,-3,-3
O=C(Nc1ccc2nn(-c3ccccc3)nc2c1)c1ccc(Br)o1,4,0,29,19*,-3,2
O=C(O)c1ccccc1S(=O)(=O)NCC(O)COC1CCCCC1 (stereo unspecified),-11,0,·,-3,-4,8
CCCN(CCC)Cc1c(C(=O)N/N=C/c2ccco2)nnn1-c1nonc1N,7,0,2,-2,-3,-4
O=C(CSc1nnc(NC(=O)c2ccco2)s1)Nc1cccc(F)c1,1,0,26,28*,1,2
CC(=O)c1ccc(NC(=O)CSc2nnc(NC(=O)C3CC3)s2)cc1,2,0,6,25*,-3,4
CCC(C(=O)OCC(=O)Nc1cccc(C(C)=O)c1)c1ccccc1 (stereo unspecified),-38,0,7,3,-6,1
COc1cc(-c2c(C(=O)c3ccccc3)[nH]c(N)c2C(N)=O)ccc1O,·,·,·,·,-2,-5
O=C(Cc1ccccc1F)Nc1nc(-c2ccc(F)c(F)c2)cs1,5,0,-29,-1,25,0
CC(=O)c1cccc(NC(=O)c2ccc(Br)o2)c1,-13,0,·,-2,-3,2
NS(=O)(=O)c1ccc(NC(=O)COc2cccc3ccccc23)cc1,-2,0,-3,16*,-7,-6
Cc1cc(C)c2nc(NC(=O)[C@@H](NC(=O)c3cccc(S(=O)(=O)N4CCOCC4)c3)C(C)C)sc2c1,-5,0,-1,34*,6,-7
CCCCNS(=O)(=O)c1ccc(NC(=O)C2c3ccccc3Oc3ccccc32)cc1,5,0,11,19*,-4,-3
CCN(CC)c1ccc(C=Nn2c(-c3ccc(F)cc3)n[nH]c2=S)c(O)c1,·,·,·,·,-5,-3
O=C(Nc1nc2ncccn2c1-c1ccc(C(F)(F)F)cc1)C1CC1,·,·,·,·,5,-4
O=C(Nc1ccc2nc(-c3cccs3)[nH]c2c1)c1ccco1,17,0,4,14*,8,11
Cc1ccc2nc(-c3ccc(NC(=S)NCC(C)(C)CN(C)C)cc3)sc2c1,·,0,·,-1,27,-2
Nc1cccc(-c2nc3cc(S(=O)(=O)c4ccc5oc(-c6cccc(N)c6)nc5c4)ccc3o2)c1,5,0,·,24*,3,5
CN(c1ccc(C(=O)COC(=O)C2CC2)cc1)S(C)(=O)=O,5,0,·,0,1,-1
CC(=O)C1=C(C)NC(SCC(=O)Nc2nc3ccccc3s2)=C(C#N)C1c1ccc(Cl)cc1 (stereo unspecified),-1,0,-6,12*,-1,1
COc1ccc(CN(CCC(C)C)S(=O)(=O)c2ccccc2Br)cc1,·,1,·,4,-4,-2
Cc1ccc(-c2cc(C(=O)Nc3ccc(S(=O)(=O)Nc4nccs4)cc3)c3ccccc3n2)c(C)c1,17,0,6,15*,-10,1
Clc1ccc2c(c1)c1cc(Cl)ccc1n2CN1CCOCC1,0,0,2,11*,-9,2
SMILES,JMJD2C inh,aDG glyco up,Hep lipid drop,NR3A LBD binder,NPR1 activator,GC-B act
CC(=O)Nc1ccc(NC(=O)c2ccc(S(=O)(=O)N(C)c3ccccc3)cc2)cc1,3,0,·,1,-1,0
O=C(COC(=O)c1cccc(NS(=O)(=O)c2ccc(F)c(F)c2)c1)NC(=O)NC1CCCCC1,2,0,-14,23*,-3,8
O=C(Cn1nnc(-c2cc(C(F)(F)F)cc(C(F)(F)F)c2)n1)NNC(=S)Nc1ccc(Cl)cc1,-4,0,-5,36*,-1,-2
CCC(C)n1cnc2c(c1=O)c1nc3ccccc3nc1n2Cc1ccc(OC)cc1 (stereo unspecified),-14,0,·,0,53*,54*
O=C(N/N=C/c1ccc(Br)s1)c1c[nH]c2ccccc12,0,0,14,25*,-3,-6
CCOC(=O)c1c(C)c2c(=O)[nH]cnc2n1-c1ccccc1,14,0,·,0,1,1
Cc1ccc(-c2csc(NC(=S)NC(=O)c3cccs3)n2)cc1,-3,0,-9,3,7,0
CCCCNC(=S)Nc1ccc(SC(F)F)cc1,-9,0,0,0,7,2
Brc1ccccc1Cn1c(-c2cscn2)nc2ccccc21,15,1,7,-3,36,39*
COc1ccc(N2CCN(C(=O)CNC(=O)Cc3ccc(Cl)cc3)CC2)cc1,-33,0,-1,13*,0,2
CCCCNC(=O)CC1Nc2ccccc2NC1=O (stereo unspecified),-2,0,12,20*,-2,5
CCCCCCCCN1C(=O)[C@@H](CC(=O)NCc2cccc(C(F)(F)F)c2)C[C@@]2(C(=O)OC)C1=C[C@H](C1CCCC1)O[C@@H]2C,·,·,·,·,2,6
CCCOc1ccc(NC(=O)CC2C(=O)N(C)C(=S)N2Cc2cccs2)cc1 (stereo unspecified),-1,0,-18,9,-2,-9
N#Cc1cccc(NC(=O)C2SC(=Nc3ccccc3)C(C(=O)N3CCOCC3)=C2N)c1 (stereo unspecified),-13,0,1,1,1,3
COc1ccc(/C=C/C(=O)NC(=S)Nc2cc([N+](=O)[O-])ccc2O)cc1OC,-5,0,-18,19*,-3,-2
Clc1ccc(N/N=C/c2ccncc2)cc1Cl,-6,2,-3,12*,-29,-21
O=C(Nc1cccc(S(=O)(=O)N2CCOCC2)c1)c1cn(-c2ccccc2)nc1-c1ccccc1,-10,0,12,6,-1,-5
NNC(=O)c1nn(-c2ccc(Cl)cc2)ccc1=O,55*,0,·,0,3,2
Cc1ccc(C)c(-c2cc(C(=O)Nc3nccs3)c3ccccc3n2)c1,1,0,·,-1,11,16
COc1ccccc1NS(=O)(=O)c1cccc(NC(=O)c2nc3nc(C)cc(C)n3n2)c1,-1,0,13,-1,-4,2
COc1ccc2cc(Br)ccc2c1CC(=O)NCCCN1CCOCC1,57*,0,·,-4,-11,-10
COc1ccccc1CNC(=O)N1CCN(Cc2nc3ccccc3c(=O)[nH]2)CC1,·,·,·,·,1,-3
Cc1cc(C(=O)O[C@@H]2CCC[C@]3(C(=O)N(Cc4ccccc4)c4ccccc43)[C@H]2NC(=O)CCc2ccccc2)no1,·,·,·,·,0,6
O=C(/C=C/c1ccccc1Cl)Nc1cccc(O)c1,0,1,-18,30*,-8,-5
